Rows were chosen to be rich in hits. Some 6.6% of all compounds tested hit in one or more screens of this group.
Her2 expr inh: inhibitors of human Her2 kinase expression | P04626 | HER2 level % of control, % at 10 µM | actives 0.69% (n = 65,000) | SKBR-3 HER2 protein level, AlphaScreen, 18-24 h; active compounds read low;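 active = HER2 level under 5% of the carrier-only control; inconclusive = no clear call, values can overlap the other calls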;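 note: lower value means stronger loss of Her2 protein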
M1 agonist: M1 muscarinic receptor agonism; CHO-M1 cells, Fluo-4 calcium fluorescence, agonist mode; active compounds read high; AID 626; B-score at 10 µM; actives 3% (n = 64,000);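 active = fluorescence rise, raw or as B-score row- and column-corrected plate score, outside the 99.7% band of its plate's samples, either direction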
JNK3 inh: JNK3 (human) kinase inhibition. P53779. purified JNK3 kinase activity, HTS. inhibition, % at 8 µM. actives 0.61% (n = 60,000). AID 746; in the data active = inhibition above about 17%
BAP1 inh: blocks human BAP1 ubiquitin-AMC hydrolysis; actives 0.48% (n = 72,000); AID 436; recombinant BAP1, Ub-AMC hydrolysis fluorescence kinetic; active compounds read low; calls only at 20 µM; Q92560;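 active = activity remaining at or below 50% of control, provided the compound also passes the data quality filters; inactive = the rest, including low values that fail the filters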
Target sequence (Q92560 whole entry, looked up): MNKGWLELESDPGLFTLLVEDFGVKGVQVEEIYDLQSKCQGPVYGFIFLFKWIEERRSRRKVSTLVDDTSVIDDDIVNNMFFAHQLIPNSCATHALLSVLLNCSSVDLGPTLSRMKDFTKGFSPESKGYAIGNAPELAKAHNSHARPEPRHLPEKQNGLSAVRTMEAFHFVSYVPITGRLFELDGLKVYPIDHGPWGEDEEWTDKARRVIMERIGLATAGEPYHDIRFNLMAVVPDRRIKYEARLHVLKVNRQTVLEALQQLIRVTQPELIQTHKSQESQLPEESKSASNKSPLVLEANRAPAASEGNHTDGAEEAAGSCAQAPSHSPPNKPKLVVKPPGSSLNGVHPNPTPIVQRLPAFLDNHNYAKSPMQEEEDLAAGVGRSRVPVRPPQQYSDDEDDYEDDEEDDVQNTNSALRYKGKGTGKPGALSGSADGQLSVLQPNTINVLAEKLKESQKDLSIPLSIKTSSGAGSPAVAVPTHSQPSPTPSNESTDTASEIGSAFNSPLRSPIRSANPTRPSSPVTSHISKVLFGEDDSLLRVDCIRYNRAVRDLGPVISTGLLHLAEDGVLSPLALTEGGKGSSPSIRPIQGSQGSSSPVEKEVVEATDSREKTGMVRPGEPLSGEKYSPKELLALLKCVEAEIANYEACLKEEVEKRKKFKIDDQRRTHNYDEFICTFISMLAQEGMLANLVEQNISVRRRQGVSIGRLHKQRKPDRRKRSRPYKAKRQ
HEK293 NFkB inh: lowers PMA/ionomycin-induced NF-kB signal in HEK293 cells; inhibition, % at 3 µM; HEK-293 NF-kB luciferase reporter, luminescence; actives 0.21% (n = 62,000);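 active = inhibition above the mean of all tested compounds plus 3 SD, cut at about 40% in these data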
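Reagent: PMA plus ionomycin mix as NF-kB-activating stimulus. Assay system: NF-kB luciferase reporter HEK-293 cells. Technique: luminescence from luciferase substrate reagent. Incubation: 1 h compound pre-incubation, 16 h PMA/ionomycin at 37 °C. Benchmarks: DMSO only as uninhibited control, 10 µM reference inhibitor as full inhibition. Repeats: tested once.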
M1 antag: antagonists of rat M1 muscarinic receptor | P08482 | CHO-M1 cells, Fluo-4 calcium, ACh EC80 antagonist mode; active compounds read low | B-score at 10 µM | actives 3.4% (n = 64,000) | AID 628;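 active = calcium fluorescence response, raw or row-and-column corrected B-score, differing from the plate sample mean either way at a set confidence level, mostly lower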
M1 ag confirm: rat M1 muscarinic agonism, confirmation. shares compounds with M1 agonist. CHO-M1 cells, Fluo-4 calcium fluorescence, agonist mode; actives lie on both sides. fluorescence change (max-min) at 10 µM. actives 19% (n = 1,700);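 active = fluorescence change differs from the solvent-only DMSO control mean at a set confidence level in both duplicate runs; inconclusive = differs from solvent-only control mean in just one of two runs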;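 note: an EC20 dose of acetylcholine follows compound addition during the same imaging run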
M4 agonist ctr: counter-screen for M1 agonists: activity at rat M4 receptor; fluorescence change (max-min) at 10 µM; actives 9% (n = 1,700); CHO M4/Gqi5 cells, Fluo-4 calcium fluorescence, agonist mode; actives lie on both sides; AID 1741; shares compounds with M1 agonist;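 active = fluorescence change differing from the plate's solvent-only control wells at 99.7% confidence in both duplicates, whether higher or lower; inconclusive = differs from solvent controls in only one of two duplicates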
Large screens that a line does not name were inactive (follow-up assays come after a bar, where shown).

CC1CCN(C(=O)Cn2cc3c(n2)CCCC3)CC1	none
Cc1cccc(OCCCCCn2ccnc2)c1	M1 agonist 4.53 | M1 ag confirm inactive | M4 agonist ctr inactive
Nc1ccc(C(=O)OCCCc2nc3ccccc3[nH]2)cc1	M1 antag 0.86
O=C(CCN1CCCCCC1)Nc1ccc(F)c(F)c1	none
CC(=O)Nc1cccc(NC(=O)c2oc3ccccc3c2C)c1	M1 agonist 2.3 | M1 ag confirm inactive | M4 agonist ctr inactive
O=C(c1ccco1)N1CCN(c2ncnc3c2oc2ccccc23)CC1	M1 agonist 14 | M1 ag confirm inactive | M4 agonist ctr inactive
Cc1cccc(N2CCN(C(=O)Cn3sc4nc(C)cc(C)c4c3=O)CC2C)c1 (configuration not stated)	M1 agonist 5.29 | M1 ag confirm -23.9 | M4 agonist ctr -67.4
COCCn1c(-c2cc(OC)c(OC)c(OC)c2)nc2oc3ccccc3c(=O)c2c1=O	none
CC1CCCCN1C(=O)Nc1cccc(Cl)c1 (configuration not stated)	M1 agonist 15.9, M1 antag -19.4 | M1 ag confirm inconclusive | M4 agonist ctr inactive
O=C(NCC1COc2ccccc2O1)C1CCCN(S(=O)(=O)c2cccc3nsnc23)C1 (configuration not stated)	M1 agonist 3.17 | M1 ag confirm inconclusive | M4 agonist ctr inactive
CCCCCC(=O)Nc1ccc(N2CCN(S(C)(=O)=O)CC2)cc1	M1 agonist -2.27 | M1 ag confirm inactive | M4 agonist ctr inactive
Nc1nc2n(n1)C(c1ccco1)CC(c1ccc(F)cc1)N2 (configuration not stated)	M1 agonist 2.3 | M1 ag confirm inconclusive | M4 agonist ctr inconclusive
Cc1ccc(-n2c(C)nc3c(cnn3-c3ccc(F)cc3)c2=O)cc1C	M1 agonist 3.54 | M1 ag confirm inactive | M4 agonist ctr inconclusive
COc1ccc(-c2cc(C(=O)N3CCOCC3)c3cc(C)ccc3n2)cc1	M1 agonist 4.07 | M1 ag confirm inactive | M4 agonist ctr inactive
COc1ccccc1N1CCN(c2ncnc3c2oc2ccccc23)CC1	M1 agonist 3.9 | M1 ag confirm -29 | M4 agonist ctr inactive
CCOC(=O)Cc1cnc(NC(=O)Cn2nnc(-c3ccc(OCC)cc3)n2)s1	none
O=C1CCN2C=Nc3cccc4ccc1c2c34	M1 agonist 493, M1 antag -10.9 | M1 ag confirm 3266 | M4 agonist ctr 2765
O=[n+]1c2c(n([O-])c3cc(F)c(N4CCCC4)cc31)CCCC2	M1 agonist 188 | M1 ag confirm 593 | M4 agonist ctr 561
CC(C)C(=O)Nc1sc2c(c1C#N)CCC2	none (no result: Her2 expr inh, M1 agonist, JNK3 inh, HEK293 NFkB inh, M1 antag)
Cc1ccc(SC/C(O)=C(\C#N)c2nc3ccccc3s2)cc1	M1 agonist 3.27 | M1 ag confirm inactive | M4 agonist ctr inactive
CCOC(=O)Cc1csc(NC(=O)COc2ccc(N(C)S(=O)(=O)c3cccs3)cc2)n1	M1 agonist 6.24 (no result: JNK3 inh, BAP1 inh) | M1 ag confirm inconclusive | M4 agonist ctr inactive
Cc1ccccc1N1C(=O)c2cccc3c(N(C)CCO)ccc(c23)C1=O	M1 agonist 90.6 | M1 ag confirm 868 | M4 agonist ctr 912
CC(C)(C)NC(=O)C1CCCN(S(=O)(=O)c2cccc3cccnc23)C1 (configuration not stated)	none
N=c1oc2c3c4c(cc2cc1C(=O)Nc1ccccc1)CCCN4CCC3	M1 agonist 221, M1 antag -15.1 | M1 ag confirm 3358 | M4 agonist ctr 2806
O=c1[nH]c2cc3c(cc2cc1CN(Cc1nnnn1CC1CCCO1)C1CCCCC1)OCO3 (configuration not stated)	M1 agonist 3.6 (not shown: BAP1 inh) | M1 ag confirm 92.9 | M4 agonist ctr inconclusive
Cn1c(=NC(=O)c2cc3ccccc3oc2=O)sc2cc(Cl)ccc21	none (no result: Her2 expr inh, M1 agonist, JNK3 inh, HEK293 NFkB inh, M1 antag)
CCOC(=O)c1c(-c2ccccc2)csc1NC(=O)c1ccc(I)cc1	none (no result: Her2 expr inh, M1 agonist, JNK3 inh, HEK293 NFkB inh, M1 antag)
CCOC(=O)C1CCN(c2nc(C)nc3c2oc2ccccc23)CC1	none (no result: JNK3 inh, BAP1 inh)

From PubChem
